How the values were obtained:
D(3) dopamine receptor = D(3) dopamine receptor (Rattus norvegicus, UniProt P19020); experiment: biochemical
[1] = Binding affinity for D1-like [3H]-SCH- 23390 receptor was determined using caudate-putamen of adult male Spragueo?=Dawley rats; assay type: tissue-based, Rattus norvegicus
How it was run: (§1)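 Rat caudate-putamen membranes, adult male Sprague–Dawley. Buffer 50 mM Tris–HCl, 5 mM KCl, 2 mM MgCl2, 2 mM CaCl2, pH 7.4 at 23 °C. [3H]SCH 23390 0.3 nM, with nonspecific binding defined by 1 μM (+)-butaclamol. Compounds were dissolved in 100% EtOH up to 5 mM (stock).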

[2] = Binding affinity for D2-like [3H]spiperone receptor was determined using caudate-putamen of adult male Spragueo?=Dawley rats; assay type: tissue-based, Rattus norvegicus
How it was run: as §1, with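 “[3H]spiperone 0.2” for “[3H]SCH 23390 0.3”, “(stock). Ki was derived from the radioligand KD.” for “(stock).”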

Sequence of D(3) dopamine receptor (P19020 whole entry): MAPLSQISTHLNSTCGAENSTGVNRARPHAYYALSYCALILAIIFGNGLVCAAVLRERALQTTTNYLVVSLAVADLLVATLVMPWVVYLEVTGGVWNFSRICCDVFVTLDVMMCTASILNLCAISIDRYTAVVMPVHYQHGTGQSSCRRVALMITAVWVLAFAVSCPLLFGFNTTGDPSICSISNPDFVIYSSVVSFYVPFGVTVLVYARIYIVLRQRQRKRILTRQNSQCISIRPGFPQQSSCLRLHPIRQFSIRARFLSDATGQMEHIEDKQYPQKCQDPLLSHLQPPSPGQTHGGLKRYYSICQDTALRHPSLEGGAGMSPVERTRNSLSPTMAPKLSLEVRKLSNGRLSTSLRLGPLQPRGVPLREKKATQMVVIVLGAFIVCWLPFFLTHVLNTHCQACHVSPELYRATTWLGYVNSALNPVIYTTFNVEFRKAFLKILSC

Row | SMILES | Ki (D(3) dopamine receptor) [nM] | Ki [1] [nM] | Ki [2] [nM]
1 | O=C(CCCCN1CCN2c3ccccc3CCC2C1)c1ccc(F)cc1 (stereo not drawn) | 381 | 2470 | 852
2 | O=C(NCCCCN1CCN2c3ccccc3CCC2C1)c1ccc2ccccc2c1 (stereo not drawn) | 18 | 791 | 1570
3 | COc1ccc2c(c1)N1CCN(CCCCNC(=O)c3ccc4ccccc4c3)CC1CC2 (stereo not drawn) | 45 | 5800 | 1120
4 | O=C(NCCN1CCN2c3ccccc3CCC2C1)c1ccc2ccccc2c1 (stereo not drawn) | 1650 | 1220 | 1390
5 | O=C(NCCCN1CCN2c3ccccc3CCC2C1)c1ccc2ccccc2c1 (stereo not drawn) | 1540 | 153000 | 2440
6 | O=C(NCCCN1CCN2c3ccccc3CCC2C1)c1ccc(-c2ccccc2)cc1 (stereo not drawn) | 2520 | 356 | 906
7 | O=C(CCCN1CCN2c3ccccc3CCC2C1)c1ccc(F)cc1 (stereo not drawn) | 304 | 904 | 243
8 | O=C(CCN1CCN2c3ccccc3CCC2C1)c1ccc(F)cc1 (stereo not drawn) | 2750 | 8890 | 3640
9 | COc1cccc2c1CCC1CN(CCCCNC(=O)c3ccc4ccccc4c3)CCN21 (stereo not drawn) | 5.8 | 4600 | 762
10 | COc1ccc2c(c1)CCC1CN(CCCCNC(=O)c3ccc4ccccc4c3)CCN21 (stereo not drawn) | 244 | > 250000 | > 250000
11 | COc1cccc2c1N1CCN(CCCCNC(=O)c3ccc4ccccc4c3)CC1CC2 (stereo not drawn) |  | 6050 | 258
12 | O=C(NCCN1CCN2c3ccccc3CCC2C1)c1ccc(-c2ccccc2)cc1 (stereo not drawn) | 23000 | > 100000 | > 100000
13 | O=C(CN1CCN2c3ccccc3CCC2C1)c1ccc(F)cc1 (stereo not drawn) | 7490 | 7950 | 3890
14 | O=C(NCCCCN1CCN2c3ccccc3CCC2C1)c1ccc(-c2ccccc2)cc1 (stereo not drawn) | 22 | 258 | 220
15 | COc1ccccc1N1CCN(CCCCNC(=O)c2ccc3ccccc3c2)CC1 [BP-897] |  | 636 | 162

From ChEMBL document CHEMBL1142048, “Design, synthesis and structure-activity relationship studies of hexahydropyrazinoquinolines as a novel class of potent and selective dopamine receptor 3 (D3) ligands” (Bioorg Med Chem Lett, 2005)
